# Published values pooled from the literature.
# Lines come from different studies, so protocols differ.
# Cell line: Vero
# Observed: cell growth or viability
Structure (SMILES),assay,conditions,CC50 [µM]
CCOC(=O)c1c(NCc2ccc(SC)cc2)c2cccc(C)c2[nH]c1=O,MTS,48 h,> 100
CC(C)(C)[C@H](NS(=O)(=O)C(F)(F)F)C(=O)N1[C@@H]2CC[C@@H](C2)[C@H]1C(=O)N[C@@H](C[C@@H]1CCNC1=O)C(=O)c1nc2ccccc2s1,,48 h,> 50
C#Cc1cccc(Nc2ncnc3cc(OCCOC)c(OCCOC)cc23)c1,resazurin,,> 60
Clc1ccc(C(Cn2ccnc2)OCc2csc3c(Cl)cccc23)c(Cl)c1 (stereo not drawn),WST-1,18 h,~21.2
COc1cc2ncnc(Nc3ccc(F)c(Cl)c3)c2cc1OCCCN1CCOCC1,resazurin,,> 60
C=C(c1ccc(C(=O)O)cc1)c1cc2c(cc1C)C(C)(C)CCC2(C)C,WST-1,18 h,> 40
COC(=O)N[C@H](C(=O)N1C[C@@H](n2cc(C(=O)OC)nn2)C[C@H]1c1ncc(-c2ccc(-c3ccc(-c4cnc([C@@H]5C[C@H](n6cc(C(=O)OC)nn6)CN5C(=O)[C@@H](NC(=O)OC)C(C)C)[nH]4)cc3)cc2)[nH]1)C(C)C,,,> 100
FC(F)(F)c1cccc(Nc2nc(NCCOc3ccccc3)nc3[nH]cnc23)c1,ATP luminescence,,> 200
CCC(CC)COC(=O)[C@H](C)N[P@](=O)(OC[C@H]1O[C@@](C#N)(c2ccc3c(N)ncnn23)[C@H](O)[C@@H]1O)Oc1ccccc1,,,> 13
COc1ccc(C[C@H](NC(=O)[C@H](C)NC(=O)CN2CCOCC2)C(=O)N[C@@H](Cc2ccccc2)C(=O)C(=O)Nc2ccccc2)cc1,ATP luminescence,48 h,71.1
COC(=O)N[C@H](C(=O)N1C[C@H](n2cc(-c3ccccc3)nn2)C[C@H]1c1ncc(-c2ccc(-c3ccc(-c4cnc([C@@H]5C[C@@H](n6cc(-c7ccccc7)nn6)CN5C(=O)[C@@H](NC(=O)OC)C(C)C)[nH]4)cc3)cc2)[nH]1)C(C)C,,,> 100
CCN(CC)CCNC(=O)c1c(C)[nH]c(/C=C2\C(=O)Nc3ccc(F)cc32)c1C,resazurin,,25
CC(C)C[C@H](NC(=O)OCc1ccccc1)C(=O)N[C@@H](CC(C)C)C(=O)N[C@@H](CC(C)C)C(=O)C(=O)Nc1ccccc1,ATP luminescence,48 h,16
O=C(NCc1ccc(F)cc1)c1cccc(Nc2ccc(-c3ccccc3)nn2)c1,MTS,48 h,> 100
CC(C)(C)NC(=O)N[C@H](C(=O)N1C[C@H]2[C@@H]([C@H]1C(=O)NC(CC1CCC1)C(=O)C(N)=O)C2(C)C)C(C)(C)C (stereo partly drawn),neutral red,48 h,> 100
